According to ChEMBL document CHEMBL4725358 (J Med Chem, 2020):
The source made the active and inactive calls. The rule behind the calls is not given here.

Key:
Assay type in all cases: cell-based
[1] = molecular target: Probable G-protein coupled receptor 34 (Mus musculus) (UniProt Q9R1K6); experiment: Agonist activity at mouse GPR34 expressed in HEK293 cells co-transfected with AP-TGFalpha/Galphaq/i1 assessed as induction of ectodomain shedding of membrane bound AP-TGFalpha after 1 hr by p-NPP substrate based microplate reader analysis relative to control
Sequence of Probable G-protein coupled receptor 34 (Mus musculus) (Q9R1K6 whole entry, the tested form may be a part): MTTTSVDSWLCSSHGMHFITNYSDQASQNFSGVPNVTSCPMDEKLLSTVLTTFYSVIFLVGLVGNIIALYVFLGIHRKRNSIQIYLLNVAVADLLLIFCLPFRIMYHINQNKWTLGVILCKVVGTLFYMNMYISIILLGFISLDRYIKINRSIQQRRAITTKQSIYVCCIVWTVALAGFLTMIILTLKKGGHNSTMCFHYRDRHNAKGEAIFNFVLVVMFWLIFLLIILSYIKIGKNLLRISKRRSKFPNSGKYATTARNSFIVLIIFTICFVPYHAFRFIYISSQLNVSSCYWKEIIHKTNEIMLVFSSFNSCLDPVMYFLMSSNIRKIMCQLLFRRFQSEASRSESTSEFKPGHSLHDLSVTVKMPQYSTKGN
Outline: (§1)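 HEK293 cells transiently transfected with AP-TGFα, chimeric Gα and mouse GPR34 vectors, then treated with compound. Empty-vector cells (AP-TGFα plus chimeric Gα) served as background. Receptor-specific AP-TGFα release was taken after subtracting that background, and concentration-response curves gave EC50 and Emax. Mean and SEM of 3−8 independent experiments.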

[2] = molecular target: Putative P2Y purinoceptor 10 (Mus musculus) (UniProt Q8BFU7); experiment: Agonist activity at mouse P2Y10 expressed in HEK293 cells co-transfected with AP-TGFalpha/Galphaq/i1 assessed as induction of ectodomain shedding of membrane bound AP-TGFalpha after 1 hr by p-NPP substrate based microplate reader analysis relative to control
Sequence of Putative P2Y purinoceptor 10 (Mus musculus) (Q8BFU7 whole entry, the tested form may be a part): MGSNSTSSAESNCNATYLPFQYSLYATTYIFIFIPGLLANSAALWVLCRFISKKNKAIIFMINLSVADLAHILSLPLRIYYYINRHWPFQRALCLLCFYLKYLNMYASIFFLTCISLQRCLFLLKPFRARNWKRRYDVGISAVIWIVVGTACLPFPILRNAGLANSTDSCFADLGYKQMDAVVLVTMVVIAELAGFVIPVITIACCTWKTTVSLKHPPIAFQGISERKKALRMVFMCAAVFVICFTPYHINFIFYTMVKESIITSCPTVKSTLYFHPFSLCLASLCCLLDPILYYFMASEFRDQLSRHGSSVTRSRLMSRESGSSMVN
Outline: (§2)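 Run the same way as the GPR34 shedding assay, but with a mouse P2Y10 expression vector in HEK293 cells alongside AP-TGFα and chimeric Gα. Receptor-specific AP-TGFα release was found by subtracting the empty-vector background. EC50 and Emax came from concentration-response curves. Mean and SEM of 3−8 independent experiments.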

[3] = molecular target: Putative P2Y purinoceptor 10 (Mus musculus, UniProt Q8BFU7); experiment: Agonist activity at mouse P2Y10 expressed in HEK293 cells co-transfected with AP-TGFalpha/Galphaq/i1 assessed as induction of ectodomain shedding of membrane bound AP-TGFalpha after 1 hr by p-NPP substrate based microplate reader analysis; outline: as §2
Sequence of Putative P2Y purinoceptor 10 (Q8BFU7 whole entry, the tested form may be a part): as above

[4] = molecular target: Probable G-protein coupled receptor 34 (Mus musculus) (UniProt Q9R1K6); experiment: Agonist activity at mouse GPR34 expressed in HEK293 cells co-transfected with AP-TGFalpha/Galphaq/i1 assessed as induction of ectodomain shedding of membrane bound AP-TGFalpha after 1 hr by p-NPP substrate based microplate reader analysis relative to positive control; outline: as §1
[5] = molecular target: Putative P2Y purinoceptor 10 (Mus musculus) (UniProt Q8BFU7); experiment: Agonist activity at mouse P2Y10 expressed in HEK293 cells co-transfected with AP-TGFalpha/Galphaq/i1 assessed as induction of ectodomain shedding of membrane bound AP-TGFalpha after 1 hr by p-NPP substrate based microplate reader analysis relative to positive control; outline: as §2
[6] = molecular target: Probable G-protein coupled receptor 34 (Mus musculus, UniProt Q9R1K6); experiment: Agonist activity at mouse GPR34 expressed in HEK293 cells co-transfected with AP-TGFalpha/Galphaq/i1 assessed as induction of ectodomain shedding of membrane bound AP-TGFalpha after 1 hr by p-NPP substrate based microplate reader analysis; conditions: read-out: EC50; outline: as §1
Sequence of Probable G-protein coupled receptor 34 (Q9R1K6 whole entry, the tested form may be a part): as the sequence (Q9R1K6 whole entry, the tested form may be a part) above

In the case of CCCCCCCCCCCOc1ccccc1CCC(=O)O[C@H]1COCC[C@@H]1OP(=O)(O)OC[C@H](N)C(=O)O, the Emax [1] is reported as “inactive”, the Emax [2] is reported as 12.4% and the EC50 [3] is reported as 150 nM. For the same molecule, the “fold change (FC)” value [4] was “inactive”, the fold change (FC) ([5]; filed as agonist) was 0.0085 and the EC50 [6] was greater than 3000 nM.
With CCCCCCCCCCCOc1ccccc1CCC(=O)OCCOP(=O)(O)OC[C@H](N)C(=O)O the Emax [1] was 4.8%, the Emax [2] was 12.7% and the EC50 [3] was 5.7 nM. For the same molecule, the fold change (FC) ([4]; filed as agonist) was 0.12, the fold change (FC) ([5]; filed as agonist) was 0.32 and the EC50 [6] was 330 nM.
CCCCCCCCCCCOc1ccccc1CCC(=O)OC1COCC[C@H]1OP(=O)(O)OC[C@H](N)C(=O)O (single isomer, unassigned) showed an Emax [1] of 10%, an Emax [2] of 11.4% and an EC50 [3] of 26 nM. It also gave a fold change (FC) ([4]; filed as agonist) of 32, a fold change (FC) ([5]; filed as agonist) of 0.039 and an EC50 [6] of 2.9 nM.
CCCCCCCCCCCOc1ccccc1CCC(=O)OC1COCCC1OP(=O)(O)OC[C@H](N)C(=O)O (single isomer, unassigned) gave an Emax [1] of 3.7%, an Emax [2] of 8.6% and an EC50 [3] of 1300 nM. The fold change (FC) ([4]; filed as agonist) was 0.1, the fold change (FC) ([5]; filed as agonist) was 0.00079 and the EC50 [6] was 340 nM.
For CCCCCCCC/C=C\CCCCCCCC(=O)O[C@@H](C)COP(=O)(O)OC[C@H](N)C(=O)O, the Emax [1] was “inactive”, the Emax [2] was 11.6% and the EC50 [3] was 390 nM. The “fold change (FC)” value [4] was “inactive”, the fold change (FC) ([5]; filed as agonist) was 0.0034 and the EC50 [6] was greater than 3000 nM.
With CCCCCCCC/C=C\CCCCCCCC(=O)OCCOP(=O)(O)OC[C@H](N)C(=O)O the Emax [1] was “inactive”, the Emax [2] was 10.6% and the EC50 [3] was 66 nM. The “fold change (FC)” value [4] was “inactive”, the fold change (FC) ([5]; filed as agonist) was 0.02 and the EC50 [6] was greater than 3000 nM.
With CCCCCCCC/C=C\CCCCCCCC(=O)OC[C@@H](COCCC)OP(=O)(O)OC[C@H](N)C(=O)O the Emax [1] was 12.2%, the Emax [2] was “inactive” and the EC50 [3] was greater than 3000 nM. The fold change (FC) ([4]; filed as agonist) was 17, the “fold change (FC)” value [5] was “inactive” and the EC50 [6] was 6.1 nM.
With CCCCCCCC/C=C\CCCCCCCC(=O)OC[C@H](COC)OP(=O)(O)OC[C@H](N)C(=O)O the Emax [1] was 7.5%, the Emax [2] was “inactive” and the EC50 [3] was greater than 3000 nM. The fold change (FC) ([4]; filed as agonist) was 0.13, the “fold change (FC)” value [5] was “inactive” and the EC50 [6] was 620 nM.
Work on CCCCCCCC/C=C\CCCCCCCC(=O)OC[C@H](C)OP(=O)(O)OC[C@H](N)C(=O)O yielded an Emax [1] of 11.2%, an Emax [2] of 11.3% and an EC50 [3] of 37 nM. For the same molecule, the fold change (FC) ([4]; filed as agonist) was 0.56, the fold change (FC) ([5]; filed as agonist) was 0.034 and the EC50 [6] was 170 nM.
CCCCCCCCCCCOc1ccccc1CCC(=O)O[C@@H]1CCOC[C@@H]1OP(=O)(O)OC[C@H](N)C(=O)O showed an Emax [1] of 8.9%, an Emax [2] of 19.3% and an EC50 [3] of 1300 nM. For the same molecule, the fold change (FC) ([4]; filed as agonist) was 0.61, the fold change (FC) ([5]; filed as agonist) was 0.00089 and the EC50 [6] was 220 nM.
With C[C@H](COC(=O)CCc1ccccc1OCc1cccc(Oc2ccccc2)c1)OP(=O)(O)OC[C@H](N)C(=O)O the Emax [1] was 12.4%, the Emax [2] was 13.2% and the EC50 [3] was 290 nM. It also gave a fold change (FC) ([4]; filed as agonist) of 11, a fold change (FC) ([5]; filed as agonist) of 0.0056 and an EC50 [6] of 9 nM.
In the case of CCCCCCCC/C=C\CCCCCCCC(=O)OCCCCCOP(=O)(O)OC[C@H](N)C(=O)O, the Emax [1] is reported as 4.6%, the Emax [2] is reported as 10.8% and the EC50 [3] is reported as 240 nM. It also gave a fold change (FC) ([4]; filed as agonist) of 0.076, a fold change (FC) ([5]; filed as agonist) of 0.0061 and an EC50 [6] of 470 nM.
CCCCCCCC/C=C\CCCCCCCC(=O)O[C@H](C)COP(=O)(O)OC[C@H](N)C(=O)O gave an Emax [1] of 6.1%, an Emax [2] of 11.4% and an EC50 [3] of 79 nM. The fold change (FC) ([4]; filed as agonist) was 0.22, the fold change (FC) ([5]; filed as agonist) was 0.02 and the EC50 [6] was 250 nM.
Molecule N[C@@H](COP(=O)(O)OCCOC(=O)CCc1ccccc1OCc1cccc(Oc2ccccc2)c1)C(=O)O has an Emax [1] of 12.4%, an Emax [2] of 20.8% and an EC50 [3] of 2300 nM. For the same molecule, the fold change (FC) ([4]; filed as agonist) was 0.44, the fold change (FC) ([5]; filed as agonist) was 0.0013 and the EC50 [6] was 220 nM.
With C#CCOC[C@H](COC(=O)CCCCCCC/C=C\CCCCCCCC)OP(=O)(O)OC[C@H](N)C(=O)O the Emax [1] was 12.6%, the Emax [2] was 3.2% and the EC50 [3] was 420 nM. For the same molecule, the fold change (FC) ([4]; filed as agonist) was 10, the fold change (FC) ([5]; filed as agonist) was 0.00074 and the EC50 [6] was 12 nM.
